In ChEMBL document CHEMBL1153826, “Synthesis of dammarane-type triterpene derivatives and their ability to inhibit HIV and HCV proteases” (Bioorg Med Chem, 2009):
Activity calls are given as the source filed them. No cut-off for these calls is given here.

Assays:
[1] = Inhibition of HCV protease by fluorometric method; set-up: species or system Hepacivirus hominis
[2] = target: Protease (Human immunodeficiency virus 1, UniProt Q9YQ12); assay: Inhibition of HIV1 protease by HPLC method
[3] = Inhibition of trypsin up to 1 ug/mL; conditions: in the assay text read “1 mg/mL” for “1 ug/mL”
Procedure, shortened: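 Trypsin was mixed with the compound in DMSO and assay buffer in 384-well plates. Fresh HiLyte Fluor 488-labeled casein substrate was added with rotary shaking, then incubated 30 min at 37 °C. Fluorescence was read and inhibition calculated as in the HCV protease assay. Soybean trypsin–chymotrypsin inhibitor was the positive control.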

[4] = target: T1, Renin (Homo sapiens) (UniProt P00797); assay: Inhibition of renin up to 1 ug/mL; conditions: in the assay text read “1 mg/mL” for “1 ug/mL”
T1 sequence (whole entry): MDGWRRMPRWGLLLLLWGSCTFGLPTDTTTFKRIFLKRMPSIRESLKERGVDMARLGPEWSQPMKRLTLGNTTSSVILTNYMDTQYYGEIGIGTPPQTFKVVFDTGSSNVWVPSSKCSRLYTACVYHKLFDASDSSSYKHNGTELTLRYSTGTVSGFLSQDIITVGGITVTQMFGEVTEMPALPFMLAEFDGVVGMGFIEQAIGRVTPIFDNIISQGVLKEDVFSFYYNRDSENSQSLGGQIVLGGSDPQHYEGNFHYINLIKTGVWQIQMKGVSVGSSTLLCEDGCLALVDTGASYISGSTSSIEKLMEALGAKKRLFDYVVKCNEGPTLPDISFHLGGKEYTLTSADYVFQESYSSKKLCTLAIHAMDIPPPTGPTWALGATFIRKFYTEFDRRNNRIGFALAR
Procedure, shortened: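 Recombinant renin was mixed with the compound in DMSO in 384-well plates. Fresh FRET peptide substrate Arg-Glu(EDANS)-[…]Dabcyl)-Arg was added, then rotated 30 min at 37 °C. Read-out was fluorometric, with inhibition calculated as in the HCV protease assay. Ac-HPFV-(Sta)-LF-NH2 was the positive control.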

Protease, sequence (Q9YQ12 whole entry): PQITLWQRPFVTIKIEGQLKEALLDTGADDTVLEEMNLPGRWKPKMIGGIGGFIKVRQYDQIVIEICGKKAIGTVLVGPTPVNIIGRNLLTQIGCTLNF

Row | SMILES | IC50 [1] | IC50 [2] | Activity [3] | Activity [4]
1 | CC1(C)CCC[C@](C)([C@H]2CC[C@]3(C)[C@@H]2[C@H](O)C[C@@H]2[C@@]4(C)CCC(=O)C(C)(C)[C@@H]4C(=O)C[C@]23C)O1 | > 213 µM | 42.3 µM |  | 
2 | CC1(C)CCC[C@](C)([C@H]2CC[C@]3(C)[C@@H]2[C@H](O)C[C@@H]2[C@@]4(C)C[C@](O)(C(=O)O)C(C)(C)[C@@H]4CC[C@]23C)O1 | > 204 µM | 10 µM |  | 
3 | CC1(C)CCC[C@](C)([C@H]2CC[C@]3(C)[C@@H]2[C@H](O)C[C@@H]2[C@@]4(C)C=C(O)C(=O)C(C)(C)[C@@H]4CC[C@]23C)O1 | > 212 µM | 28.5 µM |  | 
4 | CC1(C)CCC[C@](C)([C@H]2CC[C@]3(C)[C@@H]2[C@H](O)C[C@@H]2[C@@]4(C)C[C@](O)(C(=O)O)C(C)(C)[C@@H]4C(=O)C[C@]23C)O1 | > 213 µM | 29.9 µM |  | 
5 | COC(=O)[C@@]1(O)C[C@]2(C)[C@H]3C[C@@H](O)[C@@H]4[C@@H]([C@@]5(C)CCCC(C)(C)O5)CC[C@@]4(C)[C@]3(C)CC[C@H]2C1(C)C | > 198 µM | > 198 µM |  | 
6 | CC1(C)CCC[C@](C)([C@H]2CC[C@]3(C)[C@@H]2[C@H](O)C[C@@H]2[C@@]4(C)CC[C@H](O)C(C)(C)[C@@H]4[C@@H](O)C[C@]23C)O1 [PANAXATRIOL] | > 210 µM | > 210 µM |  | 
7 | CC1(C)CCC[C@](C)([C@H]2CC[C@]3(C)[C@@H]2[C@H](O)C[C@@H]2[C@@]4(C)CCC(=O)C(C)(C)[C@@H]4CC[C@]23C)O1 | > 218 µM | 39.4 µM |  | 
8 | CC1(C)CCC[C@](C)([C@H]2CC[C@]3(C)[C@@H]2C(=O)C[C@@H]2[C@@]4(C)CCC(=O)C(C)(C)[C@@H]4C(=O)C[C@]23C)O1 | > 213 µM | 24.2 µM |  | 
9 | CC1(C)CCC[C@](C)([C@H]2CC[C@]3(C)[C@@H]2[C@H](O)C[C@@H]2[C@@]4(C)CC[C@H](O)C(C)(C)[C@@H]4CC[C@]23C)O1 [PANAXADIOL] | > 217 µM | > 217 µM |  | 

Further lines, results first:

Row | IC50 [1] | IC50 [2] | Activity [3] | Activity [4] | SMILES
10 | 9.1 µM | 22.8 µM | inactive | inactive | CC1(C)CCC[C@](C)([C@H]2CC[C@]3(C)[C@@H]2C(=O)C[C@@H]2[C@@](C)(CC(=O)O)[C@H](C(C)(C)C(=O)O)CC[C@]23C)O1
11 | > 198 µM | 11.9 µM | inactive | inactive | CC1(C)CCC[C@](C)([C@H]2CC[C@]3(C)[C@@H]2[C@H](O)C[C@@H]2[C@@](C)(CC(=O)O)[C@H](C(C)(C)C(=O)O)CC[C@]23C)O1
12 | 72.3 µM | > 218 µM |  |  | CC1(C)CCC[C@](C)([C@H]2CC[C@]3(C)[C@@H]2C(=O)C[C@@H]2[C@@]4(C)CCC(=O)C(C)(C)[C@@H]4CC[C@]23C)O1
13 | > 166 µM | 2.7 µM | inactive | inactive | CC1(C)CCC[C@](C)([C@H]2CC[C@]3(C)[C@@H]2[C@H](O)C[C@@H]2[C@@]4(C)CC[C@H](O)C(C)(C)[C@@H]4[C@@H](OC(=O)CC(C)(C)C(=O)O)C[C@]23C)O1
14 | 62.2 µM | 6.5 µM | inactive | inactive | CC1(C)CCC[C@](C)([C@H]2CC[C@]3(C)[C@@H]2C(=O)C[C@@H]2[C@@]4(C)CC[C@H](OC(=O)CC(C)(C)C(=O)O)C(C)(C)[C@@H]4CC[C@]23C)O1
15 | 18.9 µM | 10.9 µM | inactive | inactive | CC1(C)CCC[C@](C)([C@H]2CC[C@]3(C)[C@@H]2C(=O)C[C@@H]2[C@@]4(C)CC[C@H](OC(=O)CC(C)(C)C(=O)O)C(C)(C)[C@@H]4[C@@H](OC(=O)CC(C)(C)C(=O)O)C[C@]23C)O1
16 | > 166 µM | 3.9 µM | inactive | inactive | CC1(C)CCC[C@](C)([C@H]2CC[C@]3(C)[C@@H]2[C@H](O)C[C@@H]2[C@@]4(C)CC[C@H](OC(=O)CC(C)(C)C(=O)O)C(C)(C)[C@@H]4[C@@H](O)C[C@]23C)O1
17 | 1.8 µM | 5.4 µM | inactive | inactive | CC1(C)CCC[C@](C)([C@H]2CC[C@]3(C)[C@@H]2[C@H](O)C[C@@H]2[C@@]4(C)CC[C@H](OC(=O)CC(C)(C)C(=O)O)C(C)(C)[C@@H]4[C@@H](OC(=O)CC(C)(C)C(=O)O)C[C@]23C)O1
18 | 30.4 µM | 2.7 µM | inactive | inactive | CC1(C)CCC[C@](C)([C@H]2CC[C@]3(C)[C@@H]2[C@H](O)C[C@@H]2[C@@]4(C)CC[C@H](OC(=O)CC(C)(C)C(=O)O)C(C)(C)[C@@H]4CC[C@]23C)O1
19 | > 193 µM | > 193 µM |  |  | COC(=O)[C@@]1(O)C[C@]2(C)[C@H]3C[C@@H](O)[C@@H]4[C@@H]([C@@]5(C)CCCC(C)(C)O5)CC[C@@]4(C)[C@]3(C)CC(=O)[C@H]2C1(C)C
